# Screening results: PubChem BioAssay, several laboratories
# A selection: hits, their analogues and other compounds. The true share with any hit is near 11%.
# G6PDH counter = inhibits Leuconostoc G6PDH, flagging false hits in G6PDH-based assays | Purified L. mesenteroides G6PDH, diaphorase/resazurin coupled fluorescence, 45 min | inhibition, % at 5 µM | AID 1020 | 200,000 tested, 0.12% active
# WT yeast gro inh = growth inhibition of WT yeast, mitochondrial fusion screen | mitochondrial fusion phenotypic screen, WT strain | inhibition, % at 10 µM | 190,000 tested, 2.1% active | AID 1362; in the data active = inhibition above about 58%; tested in S. cerevisiae
# Diaphorase inh = inhibits diaphorase or chemically oxidizes, flagging diaphorase assay artifacts | diaphorase resazurin-to-resorufin fluorescence, NADH, 16 min; bacterial (C. kluyveri) enzyme, not human | inhibition, % at 20 µM | 190,000 tested, 0.69% active;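 active = primary screen inhibition at 20 µM above a set limit, cut at about 50% in these data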
#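 System: Bacterial diaphorase enzyme (C. kluyveri) | Incubation: 16-min room-temperature incubation before reading | Benchmarks: No-NADH positive control and DMSO neutral control | Measured by: Resorufin fluorescence 544/590 nm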
# Diaph act CS = counter-screen for diaphorase-based assays: diaphorase activators and chemical reducers | activation factor at 20 µM | Diaphorase/resazurin coupled assay, resorufin fluorescence, 16 min; active compounds read high; 1 = vehicle wells, 0 = NADH-free wells | 190,000 tested, 0.005% active;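 active = diaphorase activity raised at least twofold by the compound at 20 µM; inactive = activation factor below 2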
#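 Material: Purified diaphorase enzyme from Clostridium kluyveri | Buffer or medium: 50 mM HEPES pH 7.4 with 4.542 mM MgCl2, 0.005% Tween 20 | Times: 16 min enzyme reaction, ambient temperature | Signal: Red resorufin fluorescence at 544/590 nm excitation/emission | Measure: Increased resorufin signal from activators or reducing compounds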
# Lmaj promast = inhibitors of Leishmania major promastigote growth | inhibition, % at 10 µM | AID 1063 | Leishmania major promastigotes, resazurin fluorescence viability | 200,000 tested, 9% active;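 also: promastigotes grown with compound for 44 hours at 28 °C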
# Numbers stand for hits; – = inactive; · = no result shown. Rule as the data show it, unless noted: active = inhibition above about 50%; inactive = the rest.
SMILES,G6PDH counter,WT yeast gro inh,Diaphorase inh,Diaph act CS,Lmaj promast
CCc1nnc(NS(=O)(=O)c2ccc(N/C=C\C(=O)c3ccc4ccccc4c3)cc2)s1,–,–,–,–,53.9
CC(=O)Nc1ccc(NS(=O)(=O)c2cn(C)c(=O)n(C)c2=O)cc1,–,–,–,–,–
CN(C)CC1CCCCC1OC(=O)c1ccc(Br)cc1 (centres undefined),–,–,–,–,74
S=C(Nc1ccc(Cl)cc1)N1CCN(C2CCCCC2)CC1,–,–,–,–,81
CC1CCC(C(C)C)C(OC(=O)CSc2nc(N)cc(=O)[nH]2)C1 (centres undefined),–,–,–,–,–
CCSc1ncc(/C=N/Nc2ccccc2)n1C,–,71,–,–,–
COc1ccc(/C=N\N=C2/SC(CC(=O)O)C(=O)N2c2ccc(O)cc2)cc1OC (centres undefined),–,–,–,–,56
Cc1cc(C)n(CC(=O)N2c3ccccc3Sc3ccccc32)n1,–,–,–,–,61
Cc1ccc2nc(C3CCCN(C(=S)Nc4cccc(C)c4C)C3)[nH]c2c1 (centres undefined),–,–,–,–,82
Cc1ccccc1-c1nsc(SCC(=O)c2ccc(Cl)cc2)n1,–,–,–,–,–
O=C(N/N=C/c1cc(Br)ccc1O)c1cccc(N2CCCC2=O)c1,–,–,–,–,100
CCOc1ccc(C(=O)N/N=C/c2cccc3cccnc23)cc1,–,–,–,–,98.2
COc1cccc(Nc2nc(NCCO)c3ccccc3n2)c1,–,60,–,–,101
COc1ccc(CC2(C)OC(c3ccccc3)=NN2C(C)=O)cc1 (centres undefined),–,–,–,–,53.4
COc1ccc(NS(=O)(=O)c2ccc(NC(=S)NC(=O)c3ccc(Br)cc3)cc2)nn1,–,–,–,–,85
Fc1ccc(CNCc2ccccc2Cl)cc1,–,–,–,–,–
COC(=O)[C@H](Cc1ccccc1)NC(=O)NCc1ccccc1OC,–,–,–,–,–
O=C(COC(=O)C1CCCCC1C(=O)N1CCc2ccccc21)NCc1ccco1 (centres undefined),–,–,–,–,–
CC(C)CNC(C(=O)Nc1ccc([N+](=O)[O-])cc1Br)c1ccccc1 (centres undefined),–,–,–,–,79
C=CCc1cccc2cc(C(=O)Nc3ccc(F)cc3)c(=O)oc12,–,–,–,–,–
COc1ccc(OC)c(-n2c(SCC(=O)NCc3ccco3)nnc2-c2c[nH]c3ccccc23)c1,–,–,–,–,96
CCN(c1cccc(C)c1)C(C(=O)Nc1ccc(OC)cc1)c1cc2c(cc1[N+](=O)[O-])OCO2 (centres undefined),–,–,–,–,78.5
O=C(c1cc2c(s1)-c1ccccc1S(=O)(=O)C2)N1CCN(Cc2ccccc2)CC1,–,–,–,–,–
O=C(Cc1cccs1)NC1(C(=O)NC2CCCC2)CCCCC1,–,–,–,–,–
O=C(/C=C/c1ccccc1)C1=C(O)C(=O)N(CCO)C1c1ccccc1[N+](=O)[O-] (centres undefined),–,–,–,–,–
SMILES,G6PDH counter,WT yeast gro inh,Diaphorase inh,Diaph act CS,Lmaj promast
CC(Oc1cccc(Cl)c1)C(=O)Nc1ccc([N+](=O)[O-])cn1 (centres undefined),–,–,–,–,61
COc1ccc(NC(=O)CCN2CCN(S(=O)(=O)c3cc(Cl)ccc3OC)CC2)cc1,–,–,–,–,82
CCOc1ccc2c(c1)C(N(CCN1CCOCC1)C(=O)Nc1ccccc1)CC(C)(C)O2 (centres undefined),–,–,–,–,–
O=C(Nc1cccc(O)c1)c1cc(-c2ccco2)on1,–,–,–,–,–
CC1c2c([nH]c3ccccc23)CCC1C(=O)O (centres undefined),–,–,–,–,–
CN1/C(=C\C=O)C(C)(C)c2ccccc21,–,–,–,–,–
COc1ccccc1Nc1nc2nonc2nc1N1CCCCC1C (centres undefined),–,–,–,–,91
Cc1ccccc1C(=NCCCN(C)C)c1ccccc1C,–,–,–,–,–
Cc1cc([N+](=O)[O-])nn1CCCC(=O)NC1CCCCC1,–,–,–,–,–
CS(=O)(=O)N1CCC(C(=O)N2CCN(C(c3ccccc3)c3ccccc3)CC2)CC1,–,–,–,–,67
Cc1ccc(OCc2n[nH]c(=S)n2-c2ccccc2)cc1C,–,67,–,–,–
Fc1ccc(-n2c(CN3CCCCC3)n[nH]c2=S)cc1,–,–,–,–,–
